# A selection: hits, their analogues and other compounds. The true share with any hit is near 3.5%.
# RGS4 block: inhibitors of human RGS4; P49798; AID 463165; HEK293 M3R/RGS4 inducible, Fluo-4 calcium flux; stronger effect = higher value; triggered by carbachol at its EC20; hit rate 0.45% among 310,000; B-score at 10 µM;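 active means B-score, a plate-corrected calcium signal, over three deviations above library mean, with baseline fluorescence within five deviations of library mean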;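 further: RGS4 expression induced by doxycycline in cells with stable M3 receptor; B-score is computed from the integrated fluorescence ratio over baseline after carbachol; higher B-score means a larger calcium signal and so more RGS4 inhibition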
# Target sequence (P49798 whole entry, looked up): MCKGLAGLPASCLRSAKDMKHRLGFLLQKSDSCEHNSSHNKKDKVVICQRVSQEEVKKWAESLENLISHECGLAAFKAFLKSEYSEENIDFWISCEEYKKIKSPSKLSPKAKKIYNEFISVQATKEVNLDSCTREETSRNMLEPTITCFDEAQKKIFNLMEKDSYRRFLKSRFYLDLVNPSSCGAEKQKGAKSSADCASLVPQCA
# MrgX1 PAM: allosterically activates human MrgX1 receptor signaling; hit rate 0.63% among 310,000; Q96LB2; AID 588675; B-score at 10 µM; MrgX1-HEK293, Fluo-4 calcium flux, FDSS; stronger effect = higher value;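 active means plate-corrected calcium response at least 3 library SD above typical, normal starting fluorescence, not activating the receptor alone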;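 further: compound read alongside a low EC10 to EC30 dose of BAM8-22 agonist; peak minus trough fluorescence over baseline measured at the second addition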
# Target sequence (Q96LB2 whole entry, looked up): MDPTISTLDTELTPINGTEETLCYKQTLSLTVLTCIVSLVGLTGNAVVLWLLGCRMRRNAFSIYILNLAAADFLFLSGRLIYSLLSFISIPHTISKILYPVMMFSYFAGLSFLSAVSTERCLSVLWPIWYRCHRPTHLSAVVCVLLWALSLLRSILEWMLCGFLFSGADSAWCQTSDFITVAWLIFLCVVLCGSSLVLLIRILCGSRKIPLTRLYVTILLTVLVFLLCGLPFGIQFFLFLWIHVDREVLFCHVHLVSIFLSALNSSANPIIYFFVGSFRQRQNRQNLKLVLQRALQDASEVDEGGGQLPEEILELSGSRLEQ
# RGS4 act: RGS4 potentiation or activation | HEK293 M3R/inducible RGS4, carbachol calcium flux Fluo4; stronger effect = lower value | B-score at 10 µM | hit rate 0.92% among 310,000 | AID 463111;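 active means B-score of the integrated calcium signal more than 4 SD below the library mean, with starting fluorescence not abnormally high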;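 further: negative B-score means reduced calcium response which marks RGS4 activation or potentiation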
#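 Assay system: HEK293 FlpIn-TREx cells, stable M3R, doxycycline-inducible RGS4 / Probe or stimulus: carbachol, ECmax concentration / Times: overnight RGS4 induction, 30 min dye load 37 °C, 20 min compound RT / Signal: kinetic calcium fluorescence imaging with Fluo4-AM dye, 2 µM / Measure: Agonist-evoked peak-minus-minimum fluorescence over baseline, integrated ratio, B score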
# MrgX1 antag: human MrgX1 receptor antagonism, primary screen; Q96LB2; MRGX1-HEK293 calcium flux, Fluo-4, BAM8-22 antagonism; stronger effect = lower value; B-score at 10 µM; hit rate 1.3% among 310,000; AID 588676;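 active means calcium-response B-score plate-corrected more than 3 library SD below zero, starting fluorescence within 5 deviations, no agonist response on first addition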;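 further: peak minus trough fluorescence over baseline after final BAM8-22 challenge near maximal dose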
# MrgX1 ag: agonists of human MrgX1 receptor; Q96LB2; hit rate 0.44% among 310,000; B-score at 10 µM; AID 588627; MrgX1-HEK293 cells, Fluo-4 calcium fluorescence, agonist mode; stronger effect = higher value;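 active means calcium response B-score plate-corrected fluorescence ratio at least 3 library SD, with starting fluorescence B-score inside 5 SD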
#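 Material: MrgX1-expressing HEK293 cells; input: 15,000 cells per well; doses: test compound given as first of three sequential additions; schedule: overnight plating before 1 h dye loading; technique: Fluo-4 NW calcium-flux fluorescence, kinetic read; evaluation: baseline-normalised fluorescence change ratio, B-scored; control set: plate-wise positive and negative controls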
# RGS4 block valid: validation of RGS4 inhibitors. calcium response, % at 10 µM. HEK293 M3R/RGS4, carbachol calcium Fluo-4 fluorescence; carbachol added at its EC20; 0 = buffer wells, 100 = carbachol control. hit rate 65% among 1,700. shares compounds with RGS4 block;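 active means duplicate-averaged calcium response above the buffer-only control mean plus 5 SD of those controls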;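 further: integrated fluorescence ratio F max minus min over baseline F0; higher response in RGS4-induced cells means RGS4 inhibition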
# M3R Ca ctr: counter-screen for RGS4 inhibitors: effect in non-induced cells. shares compounds with RGS4 block. HEK293 M3R non-induced, carbachol calcium Fluo-4; submaximal (EC20) carbachol stimulus; buffer wells 0%, carbachol control wells 100%. activity (percent), % at 10 µM. hit rate 20% among 1,900. AID 493000; call rule not given here;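 further: RGS4 induction absent so cells express M3R without RGS4; higher means more calcium signal and flags a non-specific hit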
# RGS4 inh ctr2: signal in non-induced cells without carbachol, RGS4 inhibitor counter-screen | shares compounds with RGS4 block | hit rate 22% among 1,900 | HEK293 M3R/RGS4 non-induced, Fluo-4 calcium, no carbachol; normalised: buffer wells 0%, carbachol wells 100% | AID 493001 | calcium response (agonist-mode artifact), % at 10 µM;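 active means duplicate-averaged calcium rise in uninduced cells above buffer wells' mean plus 5 SD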
# Hits are given with their value; i = inactive; nt = no result given.
SMILES,RGS4 block,MrgX1 PAM,RGS4 act,MrgX1 antag,MrgX1 ag,RGS4 block valid,M3R Ca ctr,RGS4 inh ctr2
O=C(NN=C1CCCC1)c1[nH]c2ccc(Cl)cc2c1-c1ccccc1,11,i,i,i,i,50%,i,i
C=CCn1c(SCCCCCC)nc(O)cc1=O,i,i,i,i,i,nt,nt,nt
Cc1cc(N(CCO)CCO)ccc1C(c1ccc(N(CCO)CCO)cc1C)c1ccccc1Cl,6,i,i,i,i,16%,i,25%
CCCc1sc(N/N=C/c2ccccn2)nc1-c1ccc(Br)cc1,i,i,i,i,i,nt,i,i
O=C1CCCN1CCCNCC(O)c1ccccc1 (stereo not drawn),i,i,i,i,i,nt,nt,nt
CCOC(=O)COc1ccccc1/C=C\[N+](=O)[O-],19.1,i,i,i,i,69.5%,i,11.0%
COc1ccc(NC(=O)/C(Cl)=C(/Cl)S(=O)Cc2ccccc2)cn1 (stereo not drawn),27,i,i,i,i,46%,i,i
Cc1ccc(C(=O)CC(C(=O)O)n2cnc([N+](=O)[O-])n2)cc1 (stereo not drawn),5.58,i,i,i,i,14.5%,i,i
C=CCn1c(O)c(C2=c3ccccc3=NC2=O)c2ccccc21,5.6,i,i,i,i,12%,33%,22%
Cc1cn2nc(N)c3ccccc3c2n1,nt,i,nt,i,i,nt,nt,nt
O=c1[nH]c2ccc(Cl)cc2c(-c2ccccc2)c1N1CCN(c2ccccn2)CC1,7.54,i,i,i,i,17.0%,i,i
COC(=O)C1=C(C)N(C2CCCCC2)C(=O)/C1=C\c1cccs1,5.71,i,i,i,i,10.5%,i,i
CC(=O)N(C)Cc1ccc(C(=O)CCl)cc1,11.4,i,i,i,i,22.5%,i,21.0%
O=C(CN1C(=O)S/C(=C/C=C/c2ccccc2)C1=O)Nc1ccc(C(=O)O)cc1,4.66,i,i,i,i,7.0%,i,i
O=C(O)c1ccc(Nc2nc(-c3cc4ccccc4oc3=O)cs2)cc1O,15,nt,i,nt,nt,40%,i,12%
COc1cccc(/C=C/C(=O)c2c(O)cc(C)oc2=O)c1O,7.3,i,i,i,i,37%,i,i
COCCCNC(=S)N1CCN(c2nc(-c3ccc(F)cc3)cs2)CC1,i,i,i,i,i,nt,nt,nt
O=C(NCC(c1ccco1)N1CCc2ccccc2C1)c1ccc(F)cc1 (stereo not drawn),i,i,i,i,i,nt,nt,nt
COc1ccc(-c2cnnn2-c2ccc(NC(=O)c3ccco3)cc2)cc1OC,4.7,i,i,i,i,6.0%,i,i
CC(=O)N(C1CC(C)C(C#N)(C#N)C1(C#N)C#N)N(C)C (stereo not drawn),28,i,i,i,i,62%,i,9.0%
CC(C)(C)n1nnnc1C(c1ccccc1F)N(Cc1ccco1)CC1CCCO1 (stereo not drawn),i,i,i,i,i,nt,nt,nt
O=C(c1ccco1)N1CCCN(Cc2cn[nH]c2-c2ccc(-c3ccccc3)cc2)CC1,4.94,i,i,i,i,10.5%,i,i
CCCc1cc(=O)n2nc(N3CCC(C(=O)N4CCN(c5ccc(OC)cc5)CC4)CC3)sc2n1,i,i,i,i,i,nt,nt,nt
Cc1ccc(CCC(=O)Nc2ccccc2C(=O)O)o1,i,i,i,i,i,nt,nt,nt
CCOc1cc(S(=O)(=O)N(CC)CC)ccc1Cl,i,i,i,i,i,nt,nt,nt
COc1ccc(-c2sc3ccccc3c2C#CCO)cc1,i,i,i,i,i,i,i,i
CC(C)(C)c1ccc(/C=C(\c2nc3ccccc3[nH]2)S(=O)(=O)c2ccccc2)cc1,i,i,i,i,i,i,i,i
